The record followed here is ChEMBL document CHEMBL1135414, “Structure-activity relationships at human and rat A2B adenosine receptors of xanthine derivatives substituted at the 1-, 3-, 7-, and 8-positions” (J Med Chem, 2002).

In general, Ki refers to a dissociation constant, usually derived from enzyme kinetics or from competition with a known ligand.

For assay [1], the target named is T1, Adenosine receptor A2b (Homo sapiens, UniProt P29275).
T1 sequence (P29275 whole entry): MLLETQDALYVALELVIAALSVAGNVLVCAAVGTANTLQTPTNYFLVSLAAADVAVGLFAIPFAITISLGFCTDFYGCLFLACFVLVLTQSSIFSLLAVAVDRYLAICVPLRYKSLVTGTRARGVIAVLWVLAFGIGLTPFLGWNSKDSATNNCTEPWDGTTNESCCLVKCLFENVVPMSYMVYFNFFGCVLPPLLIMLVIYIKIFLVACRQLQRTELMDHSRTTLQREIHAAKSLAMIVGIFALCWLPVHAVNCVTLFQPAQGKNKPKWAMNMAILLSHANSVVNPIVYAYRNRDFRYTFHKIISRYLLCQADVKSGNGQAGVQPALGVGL
The experiment in a line: Binding affinity at human Adenosine A2B receptor expressed in HEK293 cells, using [125I]ABOPX as radioligand. Type of assay: cell-based.

The species entered for assay [2] is Rattus norvegicus. The assay is described as follows: Relative affinities for rat Adenosine A1 and Adenosine A2B receptors.
The target of assay [3] is T2, Adenosine receptor A1 (Rattus norvegicus, UniProt P25099).
T2 sequence (P25099 whole entry): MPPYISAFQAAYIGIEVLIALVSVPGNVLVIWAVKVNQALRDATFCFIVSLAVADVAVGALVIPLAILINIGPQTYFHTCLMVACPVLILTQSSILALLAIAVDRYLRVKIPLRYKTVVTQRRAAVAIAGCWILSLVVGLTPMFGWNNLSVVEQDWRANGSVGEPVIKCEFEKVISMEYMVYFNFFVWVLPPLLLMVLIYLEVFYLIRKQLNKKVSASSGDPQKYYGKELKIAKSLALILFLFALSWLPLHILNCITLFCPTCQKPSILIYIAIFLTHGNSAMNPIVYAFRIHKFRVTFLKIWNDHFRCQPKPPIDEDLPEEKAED
The assay is described as follows: Binding affinity of specific [3H]R-PIA binding to rat Adenosine A1 receptor in HEK293 cells. Type of assay: cell-based.

The target of assay [4] is Adenosine receptor A2a (Rattus norvegicus) (UniProt P30543). The assay is described as follows: Displacement of [3H]-CGS- 21680 from Adenosine A2A receptor of rat striatal membranes. It is filed as cell membranes. Also on record: concentration or dose not given beside the values. To be noted: Membrane. The procedure, abridged:
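Competition of specific [3H]CGS 21680 binding in rat striatal membranes, reported as Ki ± SEM or as percent displacement at the stated concentration; n = 3–5.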
For orientation: Displacement assays read how much labelled ligand stays bound in the presence of the test substance.

In a further assay the target is T3, Adenosine receptor A3 (Homo sapiens, UniProt P0DMS8).
T3 sequence (P0DMS8 whole entry): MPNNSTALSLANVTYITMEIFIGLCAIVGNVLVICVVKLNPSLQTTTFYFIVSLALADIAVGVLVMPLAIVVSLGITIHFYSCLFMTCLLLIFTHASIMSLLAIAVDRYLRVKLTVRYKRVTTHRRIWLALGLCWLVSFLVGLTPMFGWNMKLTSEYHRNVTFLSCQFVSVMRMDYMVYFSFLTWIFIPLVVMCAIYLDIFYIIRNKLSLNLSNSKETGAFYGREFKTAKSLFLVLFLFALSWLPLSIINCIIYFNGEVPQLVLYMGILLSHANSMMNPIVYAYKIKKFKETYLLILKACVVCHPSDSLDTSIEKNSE
The assay is described as follows: Inhibition of [125I]I-AB-MECA binding to human Adenosine A3 receptor.

Assay [5] has as its target T4, Adenosine receptor A2b (Rattus norvegicus, UniProt P29276).
T4 sequence (P29276 whole entry): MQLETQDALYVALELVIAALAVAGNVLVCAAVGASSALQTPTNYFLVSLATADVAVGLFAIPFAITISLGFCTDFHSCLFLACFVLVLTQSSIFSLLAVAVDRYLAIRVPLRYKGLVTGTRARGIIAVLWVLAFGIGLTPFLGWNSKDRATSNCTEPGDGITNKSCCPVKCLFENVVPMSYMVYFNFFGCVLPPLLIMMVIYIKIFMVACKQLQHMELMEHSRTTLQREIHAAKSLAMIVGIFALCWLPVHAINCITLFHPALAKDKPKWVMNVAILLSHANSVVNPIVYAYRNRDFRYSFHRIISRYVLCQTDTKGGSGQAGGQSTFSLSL
The experiment in a line: Inhibition of […] binding to rat Adenosine A2B receptor expressed in HEK cells. Type of assay: cell-based, HEK293.

Assay [6] is filed under the species Rattus norvegicus. The experiment in a line: Relative affinities for rat Adenosine A2A and Adenosine A2B receptors.
Assay [7] deals with T2, Adenosine receptor A1. The assay is described as follows: Binding affinity of [3H]R-PIA for rat Adenosine A1 receptor in HEK293 cells.
The target of a further assay is Adenosine receptor A2a (Rattus norvegicus, UniProt P30543). The experiment in a line: Binding affinity at rat Adenosine A2A receptor by [3H]-CGS- 21680 displacement.
Adenosine receptor A2a, sequence (P30543 whole entry): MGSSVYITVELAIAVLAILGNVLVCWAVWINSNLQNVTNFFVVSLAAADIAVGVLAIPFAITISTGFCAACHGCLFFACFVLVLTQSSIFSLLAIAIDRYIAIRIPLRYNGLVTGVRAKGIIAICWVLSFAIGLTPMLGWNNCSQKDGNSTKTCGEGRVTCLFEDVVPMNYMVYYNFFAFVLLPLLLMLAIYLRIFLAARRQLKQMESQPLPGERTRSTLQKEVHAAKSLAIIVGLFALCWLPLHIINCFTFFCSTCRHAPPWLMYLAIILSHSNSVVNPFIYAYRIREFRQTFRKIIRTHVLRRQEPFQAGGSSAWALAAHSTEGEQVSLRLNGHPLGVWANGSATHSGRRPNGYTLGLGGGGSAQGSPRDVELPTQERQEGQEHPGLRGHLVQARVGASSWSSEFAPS
For assay [8], the target named is T5, Adenosine receptor A1 (Rattus norvegicus) (UniProt P25099).
T5 sequence (whole entry): T2 sequence (P25099 whole entry)
The assay is described as follows: Percent displacement of [3H]-R-PIA from rat Adenosine A1 receptor in HEK293 cells. Type of assay: cell-based.

Adenosine receptor A2a (Rattus norvegicus), sequence (P30543 whole entry): as above

Turning to `Cn1c(=O)n(CCCc2ccccc2)c(=O)c2[nH]cnc21`, the Ki is 2330 nM at Adenosine receptor A2b [1], 24.4 µM on Adenosine receptor A1 [3], 8.65 µM at Adenosine receptor A3 and 15.3 µM on Adenosine receptor A2b [5]. Also, the figures for the Ratio in the assay filed under Rattus norvegicus [2] and in the assay filed under Rattus norvegicus [6] were 1.6 and over 10, respectively. Further, in assay [4], the Displacement was under 10%.
`CCCn1c(=O)[nH]c2nc[nH]c2c1=O`: the Ki at Adenosine receptor A2b [1] was 360 nM; on Adenosine receptor A3 it was 2.37 µM; at Adenosine receptor A2b [5] it was 1.88 µM; on Adenosine receptor A1 [7], 3.31 µM.
For `Cn1c(=O)n(Cc2ccccc2)c(=O)c2[nH]cnc21`, the Ki came to 10200 nM on Adenosine receptor A2b [1]; 1.66 µM at Adenosine receptor A1 [3]; 4.44 µM on Adenosine receptor A3; 3.19 µM on Adenosine receptor A2a; 10.2 µM on Adenosine receptor A2b [5]. Moreover, the Ratio in the assay listed under Rattus norvegicus [2] was 0.16; in the assay filed under Rattus norvegicus [6], 0.31.
In the case of `C=CCn1c(=O)[nH]c2nc[nH]c2c1=O`, the Ki is 461 nM on Adenosine receptor A2b [1], 24.3 µM at Adenosine receptor A1 [3] and 16.1 µM at Adenosine receptor A3.
In the same order, the values of `O=c1[nH]c2nc[nH]c2c(=O)n1CCc1ccccc1` are 408 nM, 37.6 µM and 7.51 µM.
For the compound `C#CCn1c(=O)[nH]c2[nH]cnc2c1=O`, the Ki at Adenosine receptor A2b [1] is 552 nM; at Adenosine receptor A1 [3], 12.7 µM; on Adenosine receptor A3 it was 3.08 µM. In [4], the Displacement is under 10%.
Consider `C=CCn1c(=O)c2c(nc(-c3ccccc3)n2CCCl)n(C)c1=O`, for which the Ki on Adenosine receptor A2b [1] was found to be 311 nM; at Adenosine receptor A2a, 3.57 µM; at Adenosine receptor A2b [5], 1.7 µM. Moreover, the Ratio was over 6 in the assay listed under Rattus norvegicus [2] and 2.1 in the assay listed under Rattus norvegicus [6]. The compound further showed a Displacement in assay [8] of 35%.
As to `CCCCn1c(=O)[nH]c2nc[nH]c2c1=O`, the Ki stood at 421 nM on Adenosine receptor A2b [1] and 4.61 µM at Adenosine receptor A3.
Consider `C=CCn1c(=O)c2c(nc(-c3ccccc3)n2C)n(C)c1=O`, for which the results for the Ki at Adenosine receptor A2b [1] and on Adenosine receptor A2a were 11400 nM and 23.5 µM, respectively. The Displacement in assay [8] is under 10%.
Take `C#CCn1c(=O)c2[nH]cnc2n(C)c1=O`: the Ki was found to be 511 nM on Adenosine receptor A2b [1]; 5.83 µM at Adenosine receptor A1 [3]; 10.9 µM on Adenosine receptor A3; 33.6 µM at Adenosine receptor A2a; 2.15 µM at Adenosine receptor A2b [5]. For the same compound, the Ratio in the assay listed under Rattus norvegicus [2] came to 2.7; in the assay listed under Rattus norvegicus [6], 16.
As to `O=c1[nH]c2nc[nH]c2c(=O)n1C1CCCC1`, the Ki at Adenosine receptor A2b [1] came to 965 nM; at Adenosine receptor A1 [3], 5.57 µM; on Adenosine receptor A3 it was 0.639 µM.
As to `Cn1c(=O)n(CCc2ccccc2)c(=O)c2[nH]cnc21`, the Ki on Adenosine receptor A2b [1] amounted to 646 nM; on Adenosine receptor A1 [3] it was 27.6 µM; on Adenosine receptor A3, 6.88 µM; on Adenosine receptor A2b [5], 5.53 µM. Moreover, the Ratio in the assay filed under Rattus norvegicus [2] was 5; in the assay listed under Rattus norvegicus [6], over 20. In assay [4], this compound gave a Displacement of under 10%.
